From ChEMBL document CHEMBL4196081, “Synthesis and antimycobacterial activity of 1-(β-d-Ribofuranosyl)-4-coumarinyloxymethyl- / -coumarinyl-1,2,3-triazole” (Eur J Med Chem, 2018)
In brackets after ≈: the same amount, converted by molar mass. Activity calls are given as the source filed them. No cut-off for these calls is given here.

Legend:
[1] = tested on: Mycobacterium tuberculosis; experiment: Potency index, ratio of ethambutol MIC to compound MIC for antimycobacterial activity against MDR Mycobacterium tuberculosis isolate 591; assay type: functional
[2] = biological target: T1, Enoyl-[acyl-carrier-protein] reductase [NADH] (Mycobacterium tuberculosis) (UniProt P9WGR1); experiment: Inhibition of Mycobacterium tuberculosis H37Rv InhA expressed in Escherichia coli at 5 to 100 uM preincubated for 30 mins followed by crotonoyl-CoA substrate and NADH addition measured over 15 mins by spectrophotometric method
T1 sequence (whole entry): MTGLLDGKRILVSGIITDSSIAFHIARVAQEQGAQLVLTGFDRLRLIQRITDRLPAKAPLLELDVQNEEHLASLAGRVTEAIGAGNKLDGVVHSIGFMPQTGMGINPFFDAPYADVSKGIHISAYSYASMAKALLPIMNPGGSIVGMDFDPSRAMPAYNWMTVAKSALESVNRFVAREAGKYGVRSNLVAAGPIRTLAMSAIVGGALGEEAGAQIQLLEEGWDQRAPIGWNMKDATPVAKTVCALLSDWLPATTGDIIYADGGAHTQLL
Summary of the method: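 Purified recombinant InhA (Rv1484, cloned in E. coli), 2 µg, preincubated 30 min with compound at 5 µM final (DMSO ≤1 % v/v) in 100 mM sodium phosphate pH 7.5; started with 100 µM NADH and 100 µM crotonoyl-CoA; A340 followed 15 min at room temperature. Triplicate.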

[3] = Selectivity index, ratio of IC50 for cytotoxicity against human THP1 cells to MIC for Mycobacterium tuberculosis H37Rv; assay type: toxicity, cell-based; conditions: THP-1 cells, read-out: Selectivity Index
Summary of the method: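 THP-1 cells, 10^4/well, adhered with PMA 20 ng/mL, in RPMI with 10 % FCS and 2 mM L-glutamine; exposed to 4.68–150 µg/mL for 24 and 48 h at 37 °C, 5 % CO2; MTT 4 h, formazan in DMSO, A540. Index = THP-1 IC50 divided by H37Rv MABA MIC.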

[4] = tested on: Mycobacterium tuberculosis; experiment: Bactericidal activity against Mycobacterium tuberculosis H37Rv after 4 weeks by MABA; assay type: functional; conditions: 672 h
[5] = Cytotoxicity against human THP1 cells assessed as cell viability at 37.48 ug/ml after 48 hrs by MTT assay relative to control; assay type: cell-based; conditions: THP-1 cells, read-out: Activity
Summary of the method: (§1)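 THP-1 cells (human monocytic line) seeded at 10^4 per well and adhered with phorbol myristate acetate (20 ng/mL). Then given fresh RPMI with 10% foetal calf serum and 2 mM L-glutamine, plus compound by serial double dilution (4.68–150 µg/mL), with DMSO and no-DMSO controls. Incubated 24 or 48 h at 37 °C, 5% CO2. MTT added for 4 h, formazan dissolved in DMSO, A540 read, percentage survival calculated.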

[6] = tested on: Mycobacterium tuberculosis; experiment: Antimycobacterial activity against Mycobacterium tuberculosis H37Rv after 10 days by MABA; assay type: functional; conditions: 240 h
Summary of the method: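 MABA in 7H9 medium: log-phase culture passed through 8 µm filter, density set by OD600 and McFarland standards, 1 × 10^6 cells per well with drug dilutions; aerobic incubation 37 °C 10 days, then 0.02 % resazurin, overnight 37 °C. MIC = lowest concentration preventing blue-to-pink change. Triplicate; medium+inoculum and medium-only controls.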

[7] = Cytotoxicity against human THP1 cells assessed as cell viability at 9.36 ug/ml after 48 hrs by MTT assay relative to control; assay type: cell-based; conditions: THP-1 cells, read-out: Activity; summary of the method: as §1
[8] = tested on: Mycobacterium tuberculosis; experiment: Ratio of MBC to MIC for MDR Mycobacterium tuberculosis isolate 591; assay type: functional
[9] = tested on: Mycobacterium tuberculosis; experiment: Potency index, ratio of isoniazid MIC to compound MIC for antimycobacterial activity against MDR Mycobacterium tuberculosis isolate 591; assay type: functional
[10] = Cytotoxicity against human THP1 cells assessed as cell viability at 9.36 ug/ml after 24 hrs by MTT assay relative to control; assay type: cell-based; conditions: THP-1 cells, read-out: Activity; summary of the method: as §1
[11] = tested on: Mycobacterium tuberculosis; experiment: Potency index, ratio of streptomycin MIC to compound MIC for antimycobacterial activity against MDR Mycobacterium tuberculosis isolate 591; assay type: functional
[12] = tested on: Mycobacterium tuberculosis; experiment: Antimycobacterial activity against Mycobacterium tuberculosis H37Rv assessed as cells with vacuole formation at 1.38 uM after 30 mins by TEM analysis; assay type: functional, organism-based
[13] = Cytotoxicity against human THP1 cells assessed as cell viability at 150 ug/ml after 24 hrs by MTT assay relative to control; assay type: cell-based; conditions: THP-1 cells, read-out: Activity; summary of the method: as §1
[14] = Cytotoxicity against human THP1 cells assessed as cell viability at 75 ug/ml after 48 hrs by MTT assay relative to control; assay type: cell-based; conditions: THP-1 cells, read-out: Activity; summary of the method: as §1
[15] = tested on: Mycobacterium tuberculosis; experiment: Antimycobacterial activity against Mycobacterium tuberculosis H37Rv assessed as induction of cell wall disintegration at 1.38 uM after 30 mins by TEM analysis; assay type: functional, organism-based
[16] = tested on: Mycobacterium tuberculosis; experiment: Antimycobacterial activity against MDR Mycobacterium tuberculosis isolate 591 after 15 days by MABA; assay type: functional; conditions: isolate 591, 360 h
Summary of the method: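 MABA in 7H9 medium on MDR clinical isolate 591: filtered single-cell suspension, 1 × 10^6 cells per well with drug dilutions, aerobic 37 °C; 0.02 % resazurin added on day 15, overnight 37 °C. MIC = lowest concentration preventing blue-to-pink change. Triplicate; medium+inoculum and medium-only controls.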

[17] = tested on: Mycobacterium tuberculosis; experiment: Bactericidal activity against MDR Mycobacterium tuberculosis isolate 591 after 4 weeks by MABA; assay type: functional; conditions: isolate 591, 672 h
[18] = biological target: DNA gyrase subunit B (Escherichia coli) (UniProt P0AES6); experiment: Inhibition of Escherichia coli DNA gyrase-B at 0.66 to 100 uM using relaxed pUC19 DNA as substrate after 1 hr by bromophenol blue dye based agarose gel electrophoresis method
Summary of the method: (§2)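 E. coli DNA gyrase, 1 unit, with 0.3 µg relaxed pUC19 plasmid in 1X gyrase assay buffer. Compound added as 0.2 µL from 100 µM stock; ciprofloxacin positive control, DMSO solvent control. Incubated 37 °C for 1 h, stopped with 50% glycerol/0.25% bromophenol blue. Run on 1% agarose in 0.5X TBE pH 8.3, 16 h at 30 mA, ethidium bromide stained, UV visualised for supercoiling.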

[19] = Cytotoxicity against human THP1 cells assessed as cell viability at 18.72 ug/ml after 48 hrs by MTT assay relative to control; assay type: cell-based; conditions: THP-1 cells, read-out: Activity; summary of the method: as §1
[20] = Cytotoxicity against human THP1 cells assessed as cell viability at 150 ug/ml after 48 hrs by MTT assay relative to control; assay type: cell-based; conditions: THP-1 cells, read-out: Activity; summary of the method: as §1
[21] = Cytotoxicity against human THP1 cells assessed as cell viability at 75 ug/ml after 24 hrs by MTT assay relative to control; assay type: cell-based; conditions: THP-1 cells, read-out: Activity; summary of the method: as §1
THP-1 = experiment: Cytotoxicity against human THP1 cells assessed as growth inhibition after 24 to 48 hrs by MTT assay; assay type: cell-based; summary of the method: as §1
[22] = Cytotoxicity against human THP1 cells assessed as cell viability at 37.48 ug/ml after 24 hrs by MTT assay relative to control; assay type: cell-based; conditions: THP-1 cells, read-out: Activity; summary of the method: as §1
[23] = Cytotoxicity against human THP1 cells assessed as cell viability at 4.68 ug/ml after 24 hrs by MTT assay relative to control; assay type: cell-based; conditions: THP-1 cells, read-out: Activity; summary of the method: as §1
[24] = tested on: Mycobacterium tuberculosis; experiment: Potency index, ratio of rifampicin MIC to compound MIC for antimycobacterial activity against MDR Mycobacterium tuberculosis isolate 591; assay type: functional
[25] = Cytotoxicity against human THP1 cells assessed as cell viability at 4.68 ug/ml after 48 hrs by MTT assay relative to control; assay type: cell-based; conditions: THP-1 cells, read-out: Activity; summary of the method: as §1
DNA gyrase subunit B = DNA gyrase subunit B (Escherichia coli, UniProt P0AES6); experiment: Inhibition of Escherichia coli DNA gyrase-B using relaxed pUC19 DNA as substrate after 1 hr by bromophenol blue dye based agarose gel electrophoresis method; summary of the method: as §2
[26] = Cytotoxicity against human THP1 cells assessed as cell viability at 18.72 ug/ml after 24 hrs by MTT assay relative to control; assay type: cell-based; conditions: THP-1 cells, read-out: Activity; summary of the method: as §1
[27] = tested on: Mycobacterium tuberculosis; experiment: Ratio of MBC to MIC for Mycobacterium tuberculosis H37Rv; assay type: functional

Structure (SMILES): Cc1cc(=O)oc2cc(OCc3cn([C@@H]4O[C@H](CO)[C@@H](O)[C@H]4O)nn3)ccc12
- Ratio [1]: 7 - 420
- inhibition [2]: Active
- selectivity ratio [3]: 75.4
- MBC [4]: 6.4 µM (≈ 2.49 µg/mL)
- viability at 48 h, 37.48 ug/ml [5]: 74%
- MIC [6]: 5.1 µM (≈ 1.99 µg/mL)
- viability at 48 h, 9.36 ug/ml [7]: 94%
- Ratio [8]: 1.13
- Ratio [9]: 7 - 420
- viability at 24 h, 9.36 ug/ml [10]: 100%
- Ratio [11]: 7 - 420
- Activity [12]: Active
- viability at 24 h, 150 ug/ml [13]: 84%
- viability at 48 h, 75 ug/ml [14]: 68%
- Activity [15]: Active
- MIC [16]: 10.3 µM (≈ 4.01 µg/mL)
- MBC [17]: 11.5 µM (≈ 4.48 µg/mL)
- inhibition [18]: Active
- viability at 48 h, 18.72 ug/ml [19]: 84%
- viability at 48 h, 150 ug/ml [20]: 60%
- viability at 24 h, 75 ug/ml [21]: 97%
- IC50 (THP-1): > 385 µM
- viability at 24 h, 37.48 ug/ml [22]: 100%
- viability at 24 h, 4.68 ug/ml [23]: 100%
- Ratio [24]: 7 - 420
- viability at 48 h, 4.68 ug/ml [25]: 95%
- IC50 (DNA gyrase subunit B): 0.8 µM
- viability at 24 h, 18.72 ug/ml [26]: 100%
- Ratio [27]: 1.25
